Laboratory results from ChEMBL document CHEMBL3526053, “Species-dependent uptake of glycylsarcosine but not oseltamivir in Pichia pastoris expressing the rat, mouse, and human intestinal peptide transporter PEPT1” (Drug Metab Dispos, 2012).

Tests used:
Assay type in all cases: ADME
[1] = target: T1, Solute carrier family 15 member 1 (Mus musculus, UniProt Q9JIP7); experiment: Drug uptake in Pichia pastoris GS115 expressing mouse recombinant PEPT1 at 5 uM after 30s by dual-channel liquid scintillation counting analysis in presence of cefadroxil relative to control; details: 0.5 min
T1 sequence (Q9JIP7 whole entry): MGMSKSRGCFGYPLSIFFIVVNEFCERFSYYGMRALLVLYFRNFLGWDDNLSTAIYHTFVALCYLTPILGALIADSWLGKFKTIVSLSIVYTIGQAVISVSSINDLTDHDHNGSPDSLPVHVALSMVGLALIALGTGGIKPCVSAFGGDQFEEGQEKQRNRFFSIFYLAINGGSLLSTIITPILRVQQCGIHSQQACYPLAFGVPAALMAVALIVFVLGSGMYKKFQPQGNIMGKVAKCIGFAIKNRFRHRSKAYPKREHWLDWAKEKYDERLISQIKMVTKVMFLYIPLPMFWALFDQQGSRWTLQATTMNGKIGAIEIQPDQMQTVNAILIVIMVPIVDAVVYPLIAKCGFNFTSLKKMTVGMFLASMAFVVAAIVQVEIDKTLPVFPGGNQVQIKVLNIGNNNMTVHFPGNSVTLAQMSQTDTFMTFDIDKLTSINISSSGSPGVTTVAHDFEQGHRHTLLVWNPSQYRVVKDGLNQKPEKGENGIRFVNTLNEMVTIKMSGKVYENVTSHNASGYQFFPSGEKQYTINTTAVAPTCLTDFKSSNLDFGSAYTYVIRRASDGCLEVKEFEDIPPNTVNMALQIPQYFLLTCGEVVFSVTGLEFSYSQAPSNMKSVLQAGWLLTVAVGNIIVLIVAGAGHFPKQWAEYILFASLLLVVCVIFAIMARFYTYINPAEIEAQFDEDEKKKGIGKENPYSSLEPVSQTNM
In short: (§1)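 [3H]GlySar 5.0 µM final, 30-s uptake at 24°C in 100 mM potassium phosphate pH 6.5, with or without a potential inhibitor at 10 mM. Cells are methanol-induced transformants. Values are vector-subtracted and expressed as percent of buffer control. Mean ± SE (n=3). ANOVA with Dunnett's test.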

[2] = target: T2, Solute carrier family 15 member 1 (Rattus norvegicus, UniProt P51574); experiment: Drug uptake in Pichia pastoris GS115 expressing rat recombinant PEPT1 at 5 uM after 30s by dual-channel liquid scintillation counting analysis in presence of L-histidine relative to control; details: in vivo, 0.5 min; in short: as §1
T2 sequence (P51574 whole entry): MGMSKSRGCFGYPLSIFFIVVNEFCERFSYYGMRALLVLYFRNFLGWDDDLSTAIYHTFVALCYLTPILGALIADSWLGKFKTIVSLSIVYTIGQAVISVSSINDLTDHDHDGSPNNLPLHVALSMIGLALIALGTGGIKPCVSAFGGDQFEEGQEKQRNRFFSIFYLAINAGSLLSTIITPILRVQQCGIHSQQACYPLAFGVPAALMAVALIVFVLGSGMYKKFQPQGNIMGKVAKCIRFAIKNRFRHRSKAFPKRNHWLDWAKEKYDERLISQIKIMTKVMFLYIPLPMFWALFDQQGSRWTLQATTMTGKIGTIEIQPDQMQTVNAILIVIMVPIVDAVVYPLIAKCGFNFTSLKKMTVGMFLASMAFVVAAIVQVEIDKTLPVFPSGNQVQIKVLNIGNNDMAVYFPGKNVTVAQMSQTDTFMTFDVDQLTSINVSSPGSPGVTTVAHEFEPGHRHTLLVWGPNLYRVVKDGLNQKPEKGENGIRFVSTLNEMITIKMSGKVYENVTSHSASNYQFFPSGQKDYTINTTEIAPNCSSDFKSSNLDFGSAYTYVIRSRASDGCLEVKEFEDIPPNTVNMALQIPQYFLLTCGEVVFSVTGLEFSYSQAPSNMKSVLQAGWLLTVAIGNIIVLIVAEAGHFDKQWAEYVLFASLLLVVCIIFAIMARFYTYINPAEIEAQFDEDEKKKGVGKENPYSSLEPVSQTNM

[3] = target: T2, Solute carrier family 15 member 1; experiment: Drug uptake in Pichia pastoris GS115 expressing rat recombinant PEPT1 at 5 uM after 30s by dual-channel liquid scintillation counting analysis in presence of elacridar relative to control; details: 0.5 min
In short: (§2)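 Rat PEPT1 (pPIC3.5K-rPept1) in GS115 His+Mut+ transformant, methanol-induced 20-24 hr in BMMY at 30°C, washed into 100 mM potassium phosphate pH 6.5. [3H]GlySar final 5.0 µM with inhibitor at 10 mM, 30 sec at 24°C. Counts taken by liquid scintillation after 24 hr standing. Values are vector-subtracted and given as % of buffer control. Mean ± SE, n=3.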

[4] = target: T2, Solute carrier family 15 member 1; experiment: Drug uptake in Pichia pastoris GS115 expressing rat recombinant PEPT1 at 5 uM after 30s by dual-channel liquid scintillation counting analysis in presence of cephalothin relative to control; details: 0.5 min; in short: as §2
[5] = target: T1, Solute carrier family 15 member 1; experiment: Drug uptake in Pichia pastoris GS115 expressing mouse recombinant PEPT1 at 5 uM after 30s by dual-channel liquid scintillation counting analysis in presence of SITS relative to control; details: 0.5 min; in short: as §1
[6] = target: T1, Solute carrier family 15 member 1; experiment: Drug uptake in Pichia pastoris GS115 expressing mouse recombinant PEPT1 at 5 uM after 30s by dual-channel liquid scintillation counting analysis in presence of elacridar relative to control; details: 0.5 min; in short: as §1
[7] = target: T2, Solute carrier family 15 member 1; experiment: Drug uptake in Pichia pastoris GS115 expressing rat recombinant PEPT1 at 5 uM after 30s by dual-channel liquid scintillation counting analysis in presence of glycine relative to control; details: 0.5 min; in short: as §2
[8] = target: T2, Solute carrier family 15 member 1; experiment: Drug uptake in Pichia pastoris GS115 expressing rat recombinant PEPT1 at 5 uM after 30s by dual-channel liquid scintillation counting analysis in presence of cefazolin relative to control; details: 0.5 min; in short: as §2
[9] = target: T1, Solute carrier family 15 member 1; experiment: Drug uptake in Pichia pastoris GS115 expressing mouse recombinant PEPT1 at 5 uM after 30s by dual-channel liquid scintillation counting analysis in presence of cephapirin relative to control; details: 0.5 min; in short: as §1

With `[3H]C(C(=O)O)N(C)C(=O)CN` (centres undefined) the Drug uptake [1] was 16.7%, the Drug uptake [2] was 113% and the Drug uptake [3] was 119%. The Drug uptake [4] was 119%, the Drug uptake [5] was 86.1% and the Drug uptake [6] was 89.3%. The Drug uptake [7] was 91.5%, the Drug uptake [8] was 93.7% and the Drug uptake [9] was 83.7%.
